Compound activity as filed in PubChem BioAssay.
Myeloid diff MLP: myeloid differentiation induction; 1% of 360,000 active; calls only at 10 µM; ER-HoxA9 myeloid progenitors, lysozyme-GFP differentiation, flow cytometry;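 active = normalized GFP-positive differentiation at or above the plate's own cutoff, the solvent-only control mean plus 3 SD; inconclusive = no clear call, values can overlap the other calls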;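 also: cells exposed to compound for four days before flow analysis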
Granule exo inh: lytic granule exocytosis inhibition | TALL-104 LAMP-1 surface exposure, flow cytometry; cells stimulated with thapsigargin and PMA | 0.66% of 360,000 active | inhibition, % at 10 µM;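 active = inhibition above about 55%, limit read from the data; inconclusive = no clear call, values can overlap the other calls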
MC4R ag barr: agonists of human melanocortin 4 receptor (MC4R) beta-arrestin; U2OS MC4R beta-arrestin complementation, luminescence; percent of melanotan II response, DMSO zero; activation, % at 8.9 µM; 0.98% of 360,000 active;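 active = activation above a per-plate cutoff, the mean activation of sample wells on that plate plus 3 SD, cut at about 8% in these data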
Target sequence (P32245 whole entry, looked up): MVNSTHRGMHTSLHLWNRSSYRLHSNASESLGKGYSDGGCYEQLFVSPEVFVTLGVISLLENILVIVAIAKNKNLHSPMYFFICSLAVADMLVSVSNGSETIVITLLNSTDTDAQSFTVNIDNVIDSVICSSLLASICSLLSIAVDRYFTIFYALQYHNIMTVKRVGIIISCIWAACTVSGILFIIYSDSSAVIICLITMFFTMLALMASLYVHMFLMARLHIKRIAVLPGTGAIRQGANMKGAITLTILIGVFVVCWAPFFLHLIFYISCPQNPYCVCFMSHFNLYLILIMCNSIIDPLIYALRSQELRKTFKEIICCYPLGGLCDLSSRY
EBI2 block: antagonists of human EBI2 receptor | P32249 | EBI2 beta-arrestin recruitment, luminescence, 7a,25-OHC stimulated | inhibition, % at 5 µM | 0.81% of 360,000 active | AID 651636; in the data active = inhibition above about 38%;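 also: enzyme fragment complementation signal reports receptor beta-arrestin coupling in cells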
MC4R antagonist: antagonists of human melanocortin 4 receptor (MC4R) | P32245 | MC4R-expressing cells, MTII-stimulated cAMP, LANCE TR-FRET | inhibition, % at 6.5 µM | 0.48% of 360,000 active;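 active = inhibition above its plate's cutoff, the mean of tested wells on that plate plus 3 SD, cut at about 29% in these data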
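Material – human MC4R-expressing U2OS cells · Repeats – no replicates · Detection – TR-FRET with Eu-cAMP and labeled anti-cAMP, 671 nm · Times – compound 30 min, challenge 1 h, detection 1 h · Compound – single nominal compound dose of 6.5 µM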
Myeloid diff: promotes myeloid progenitor differentiation. shares compounds with Myeloid diff MLP. ER-HoxA9 myeloid progenitors, GFP/Mac1 double-positive flow. calls only. 2% of 2,300 active. AID 651706;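 active = share of green or green-and-red cells above 9 and 9% in run 1 or 4 and 3% in run 2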
GFP autofluor: counter-screen for myeloid differentiation promoters: compound fluorescence; shares compounds with Myeloid diff MLP; ER-HoxA9 myeloid progenitors, no estrogen, GFP autofluorescence flow cytometry; vehicle wells 0%, positive control 100%; fluorescence response, % (concentration not given with the values); 7.4% of 2,300 active;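 active = over 5% cells positive for green fluorescent reporter, or over 2% positive for both it and APC stain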
Large screens that a line does not name were inactive (follow-up assays come after a bar, where shown). This is a sample that favours compounds with a hit; in the whole collection about 3.7% have one here.

O=C(NC(=S)NCCN1CCOCC1)c1ccccc1Cl	none
CN(C)c1ccc(S(=O)(=O)NCC(=O)N2CCN(c3ccccc3)CC2)cc1[N+](=O)[O-]	Myeloid diff MLP active | Myeloid diff inactive | GFP autofluor inactive
CCc1ccc(C(=O)C[n+]2cccc3cc(OC)ccc32)cc1	none | Myeloid diff inactive | GFP autofluor inactive
Nc1ccn([C@@H]2O[C@H](CNCc3ccc(C#CCCO)cc3)[C@@H](O)[C@H]2O)c(=O)n1	none
COC(=O)Cc1c(C)c2ccc(OC(=O)c3ccccc3)cc2oc1=O	none | Myeloid diff inactive | GFP autofluor inactive
CSc1ccccc1NC(=O)Nc1ccc(Cl)cc1	none | Myeloid diff inactive | GFP autofluor inactive
O=C(COc1ccccc1Cl)NCCNC(=O)c1ccncc1	none | Myeloid diff inactive | GFP autofluor inactive
CC(C)(C)NNC(=S)Nc1ccc(S(=O)(=O)N2CCOCC2)cc1	none | Myeloid diff inactive | GFP autofluor inactive
CC1(c2ccccc2)NC(=O)N(CC#N)C1=O (centres undefined)	none
CCN1C(=O)/C(=C/c2ccc(N3CCCC3)cc2)NC1=S	Myeloid diff MLP active | Myeloid diff inactive | GFP autofluor 93
O=C(Nc1cccc(-c2cnc3ccccc3n2)c1)c1ccco1	none
Cc1c(C)c2c(OCC(=O)N[C@@H](Cc3ccccc3)C(=O)O)cc3c(c2oc1=O)CCC(C)(C)O3	none | Myeloid diff inactive | GFP autofluor inactive
Cc1ccc2c(CC(=O)OCc3cc(=O)n4c(n3)sc3ccccc34)coc2c1	none
COc1cccc(C2=CC(=O)C[C@H](c3ccc(F)cc3)C2)c1	none
COc1cc2nc(CN(C)Cc3nc4ccccc4c(=O)[nH]3)[nH]c(=O)c2cc1OC	none | Myeloid diff inactive | GFP autofluor inactive
O=C1NC(=S)N(C(=O)c2ccc(F)cc2)/C1=C/c1ccccc1	Myeloid diff MLP active | Myeloid diff inactive | GFP autofluor inactive
Cc1cc(O)ccc1-c1cccc2nccn12	none
O=C(c1cc2ccccc2o1)N1CCCC1	none
CN1CCN(C2Cc3cc(Cl)ccc3Sc3cc(F)ccc32)CC1 (centres undefined)	none
CC1Cc2c([nH]c(=O)n(-c3ccccc3)c2=O)O1 (centres undefined)	none | Myeloid diff inactive | GFP autofluor inactive
Cc1ccc(NS(=O)(=O)c2ccc(Cl)c(C(=O)Nc3ccccc3-c3nc4ccccc4[nH]3)c2)cc1C	none | Myeloid diff inactive | GFP autofluor inactive
CC(=O)Nc1ccc(CN2C(=O)C(C)(C)ON=C2c2ccc(C(F)(F)F)cc2)cc1	none
O=[N+]([O-])c1cc(C(F)(F)F)ccc1NCCc1c[nH]c2ccccc12	none
O=C(Nc1ccc(S(=O)(=O)N2CCCCC2)cc1)C1CCCN(C(=O)c2ccc(Cl)cc2)C1 (centres undefined)	none | Myeloid diff inactive | GFP autofluor inactive
Cc1cc(C)n(/N=C/c2cccs2)c(=O)c1C#N	none
Nc1c(N(CCCO)C(=O)CCCN2C(=O)c3cccc4cccc(c34)C2=O)c(=O)[nH]c(=O)n1Cc1ccccc1	none
CCCC1=[N+](CC(=O)c2ccc(Br)cc2)CCn2cccc21	none | Myeloid diff inactive | GFP autofluor inactive
O=C(Nc1ccc(S(=O)(=O)N2CCCC2)cc1)c1cc(F)c(F)cc1Cl	none
CCCc1c(NC(=O)Nc2ccc(F)cc2)cnn1-c1ccccc1	Myeloid diff MLP active | Myeloid diff inactive | GFP autofluor inactive
O=C(c1ccc(Cl)c(S(=O)(=O)N2CCOCC2)c1)N1CCN(c2ccccn2)CC1	none
COCc1cc(C)nc2sc(C(=O)N3CCCCC3)c(N)c12	none | Myeloid diff inactive | GFP autofluor inactive
C=Cn1cc[n+](CC(=O)c2ccc(OC)cc2)c1	Myeloid diff MLP active | Myeloid diff inactive | GFP autofluor inactive
Cc1cccc2cc(CN(Cc3cccs3)S(=O)(=O)c3ccc4c(c3)OCCO4)c(=O)[nH]c12	none | Myeloid diff inactive | GFP autofluor inactive
O=C(Nc1cc(C(F)(F)F)ccc1N1CCOCC1)c1ccccc1	none
CC(=O)c1cccc(Oc2ncccn2)c1	none
